Measurements published in ChEMBL document CHEMBL3244396, “Synthesis and antileukemic activity of 5-substituted 2,3-dihydro-6,7-bis(hydroxymethyl)-1H-pyrrolizine diesters” (J Med Chem, 1977).
Converted amounts (≈) assume the structure as drawn.

Assays:
[1] = test system: P388; assay: Antitumor activity against mouse P388 cells allografted in female BDF1 mouse assessed as disease cures by measuring 30-days host survival at 0.78 mg/kg, ip administered daily for 9 days as Klucel suspension starting 24 hrs after tumor inoculation relative to control; type: functional; settings: route intraperitoneal
Procedure, shortened: (§1)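 P388 leukemia given as an ascitic fluid cell inoculum, ip, to mice of the strain and sex in each line. Nine daily ip doses were given in a Klucel (hydroxypropylcellulose) suspension, starting 24 h after inoculation. Read-out is median survival time as %T/C, with >125 taken as significant; a "cure" means 30-day survival.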

[2] = test system: P388; assay: Antitumor activity against mouse P388 cells allografted in male CDF1 mouse assessed as change in body weight at 100 mg/kg, ip administered daily for 9 days as Klucel suspension starting 24 hrs after tumor inoculation; type: functional; settings: route intraperitoneal
Procedure, shortened: (§2)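 Ascitic fluid carrying P388 cells was inoculated ip. Compound was given ip in nine daily doses, starting 24 h after inoculation, in Klucel (hydroxypropylcellulose) suspension or in saline with Tween-80. Body-weight difference (treated minus control) was recorded on day 5. Survival was scored as %T/C of median survival time, and 30-day survival counted as cure.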

[3] = test system: Mus musculus; assay: Toxicity in female CDF1 mouse allografted with mouse P388 cells assessed as animal survival at 12.5 mg/kg, ip administered daily for 9 days as Klucel suspension starting 24 hrs after tumor inoculation; type: organism-based; parameters: dose 12.5 mg/kg, route intraperitoneal; settings: in vivo
Procedure, shortened: (§3)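 P-388 leukemia ascitic fluid inoculated ip. Compound given ip as a suspension in Klucel (hydroxypropylcellulose), once daily for nine doses beginning 24 h post-inoculation. Acute toxicity assessed as toxicity-day survivors per group. Survival was followed up to 30 days, with 30-day survival counted as "cure". Follows NCI screening protocols.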

[4] = test system: L1210; assay: Antileukemic activity against mouse L1210 cells allografted in female CDF1 mouse assessed as host mean survival time at 12.5 mg/kg, ip administered daily for 9 days as Klucel suspension starting 24 hrs after tumor inoculation relative to control; type: functional; settings: route intraperitoneal
Procedure, shortened: (§4)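 L1210 leukemia given as an ascitic fluid cell inoculum, ip, to mice of the strain and sex in each line. Test material was given ip for nine daily doses starting 24 h after inoculation, in a Klucel (hydroxypropylcellulose) suspension. Read-out is mean survival time as %T/C versus controls, with >125 taken as significant.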

[5] = test system: P388; assay: Antitumor activity against mouse P388 cells allografted in female CDF1 mouse assessed as disease cures by measuring 30-days host survival at 12.5 mg/kg, ip administered daily for 9 days as Klucel suspension starting 24 hrs after tumor inoculation relative to control; type: functional; settings: route intraperitoneal; procedure, shortened: as §1
[6] = test system: Mus musculus; assay: Toxicity in female CDF1 mouse allografted with mouse L1210 cells assessed as animal survival at 6.25 mg/kg, ip administered daily for 9 days as Klucel suspension starting 24 hrs after tumor inoculation measured on fifth day; type: organism-based; parameters: dose 6.25 mg/kg, route intraperitoneal; settings: in vivo
Procedure, shortened: (§5)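 L1210 leukemia passaged as ascitic fluid and inoculated ip. Test agent given ip as a Klucel (hydroxypropylcellulose) suspension, nine daily doses starting 24 h after tumor inoculation. Acute toxicity read as toxicity-day survivors per group (out of 6), recorded on day 5. Animal weight difference T − C was also recorded. Follows NCI screening protocols.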

[7] = test system: Mus musculus; assay: Toxicity in female CDF1 mouse allografted with mouse P388 cells assessed as animal survival at 3.13 mg/kg, ip administered daily for 9 days as Klucel suspension starting 24 hrs after tumor inoculation; type: organism-based; parameters: dose 3.13 mg/kg, route intraperitoneal; settings: in vivo; procedure, shortened: as §3
[8] = test system: L1210; assay: Antileukemic activity against mouse L1210 cells allografted in female CDF1 mouse assessed as host mean survival time at 6.25 mg/kg, ip administered daily for 9 days as Klucel suspension starting 24 hrs after tumor inoculation relative to control; type: functional; settings: route intraperitoneal; procedure, shortened: as §4
[9] = test system: Mus musculus; assay: Toxicity in female BDF1 mouse allografted with mouse P388 cells assessed as animal survival at 0.78 mg/kg, ip administered daily for 9 days as Klucel suspension starting 24 hrs after tumor inoculation; type: organism-based; parameters: dose 0.78 mg/kg, route intraperitoneal; settings: in vivo; procedure, shortened: as §3
[10] = test system: P388; assay: Antitumor activity against mouse P388 cells allografted in female CDF1 mouse assessed as change in body weight at 12.5 mg/kg, ip administered daily for 9 days as Klucel suspension starting 24 hrs after tumor inoculation; type: functional; settings: route intraperitoneal; procedure, shortened: as §2
[11] = test system: P388; assay: Antitumor activity against mouse P388 cells allografted in female CDF1 mouse assessed as disease cures by measuring 30-days host survival at 6.25 mg/kg, ip administered daily for 9 days as Klucel suspension starting 24 hrs after tumor inoculation relative to control; type: functional; settings: route intraperitoneal; procedure, shortened: as §1
[12] = test system: P388; assay: Antitumor activity against mouse P388 cells allografted in male CDF1 mouse assessed as change in body weight at 25 mg/kg, ip administered daily for 9 days as Klucel suspension starting 24 hrs after tumor inoculation; type: functional; settings: route intraperitoneal; procedure, shortened: as §2
[13] = test system: P388; assay: Antitumor activity against mouse P388 cells allografted in male CDF1 mouse assessed as change in body weight at 50 mg/kg, ip administered daily for 9 days as Klucel suspension starting 24 hrs after tumor inoculation; type: functional; settings: route intraperitoneal; procedure, shortened: as §2
[14] = test system: L1210; assay: Antileukemic activity against mouse L1210 cells allografted in female CDF1 mouse assessed as host mean survival time at 3.13 mg/kg, ip administered daily for 9 days as Klucel suspension starting 24 hrs after tumor inoculation relative to control; type: functional; settings: route intraperitoneal; procedure, shortened: as §4
[15] = test system: Mus musculus; assay: Toxicity in male CDF1 mouse allografted with mouse P388 cells assessed as animal survival at 100 mg/kg, ip administered daily for 9 days as Klucel suspension starting 24 hrs after tumor inoculation; type: organism-based; parameters: dose 100 mg/kg, route intraperitoneal; settings: in vivo; procedure, shortened: as §3
[16] = test system: P388; assay: Antitumor activity against mouse P388 cells allografted in male CDF1 mouse assessed as change in body weight at 200 mg/kg, ip administered daily for 9 days as Klucel suspension starting 24 hrs after tumor inoculation; type: functional; settings: route intraperitoneal; procedure, shortened: as §2
[17] = test system: L1210; assay: Antileukemic activity against mouse L1210 cells allografted in female CDF1 mouse assessed as change in body weight at 3.13 mg/kg, ip administered daily for 9 days as Klucel suspension starting 24 hrs after tumor inoculation; type: functional; settings: route intraperitoneal
Procedure, shortened: (§6)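 Ascitic fluid carrying L1210 cells was inoculated ip. Compound was given ip as a Klucel (hydroxypropylcellulose) suspension in nine daily doses, starting 24 h after inoculation. Body-weight difference (treated minus control) was recorded on day 5. Survival was scored as %T/C of mean survival time.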

[18] = test system: P388; assay: Antitumor activity against mouse P388 cells allografted in female CDF1 mouse assessed as change in body weight at 6.25 mg/kg, ip administered daily for 9 days as Klucel suspension starting 24 hrs after tumor inoculation; type: functional; settings: route intraperitoneal; procedure, shortened: as §2
[19] = Cytotoxicity against human 9KB cells treated as ethanol solution; type: functional; settings: read-out: ED50 (the source's name)
Procedure, shortened: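 Compound applied as an ethanol solution; activity read out as ED50 under the general screening protocol.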

[20] = test system: L1210; assay: Antileukemic activity against mouse L1210 cells allografted in female CDF1 mouse assessed as change in body weight at 12.5 mg/kg, ip administered daily for 9 days as Klucel suspension starting 24 hrs after tumor inoculation; type: functional; settings: route intraperitoneal; procedure, shortened: as §6
[21] = test system: L1210; assay: Antileukemic activity against mouse L1210 cells allografted in female CDF1 mouse assessed as change in body weight at 6.25 mg/kg, ip administered daily for 9 days as Klucel suspension starting 24 hrs after tumor inoculation; type: functional; settings: route intraperitoneal; procedure, shortened: as §6
[22] = test system: P388; assay: Antitumor activity against mouse P388 cells allografted in male CDF1 mouse assessed as disease cures by measuring 30-days host survival at 50 mg/kg, ip administered daily for 9 days as Klucel suspension starting 24 hrs after tumor inoculation relative to control; type: functional; settings: route intraperitoneal; procedure, shortened: as §1
[23] = test system: Mus musculus; assay: Toxicity in female CDF1 mouse allografted with mouse L1210 cells assessed as animal survival at 3.13 mg/kg, ip administered daily for 9 days as Klucel suspension starting 24 hrs after tumor inoculation measured on fifth day; type: organism-based; parameters: dose 3.13 mg/kg, route intraperitoneal; settings: in vivo; procedure, shortened: as §5
[24] = test system: P388; assay: Antitumor activity against mouse P388 cells allografted in female BDF1 mouse assessed as change in body weight at 1.56 mg/kg, ip administered daily for 9 days as Klucel suspension starting 24 hrs after tumor inoculation; type: functional; settings: route intraperitoneal; procedure, shortened: as §2
[25] = test system: Mus musculus; assay: Toxicity in female BDF1 mouse allografted with mouse P388 cells assessed as animal survival at 1.56 mg/kg, ip administered daily for 9 days as Klucel suspension starting 24 hrs after tumor inoculation; type: organism-based; parameters: dose 1.56 mg/kg, route intraperitoneal; settings: in vivo; procedure, shortened: as §3
[26] = test system: Mus musculus; assay: Toxicity in female CDF1 mouse allografted with mouse P388 cells assessed as animal survival at 6.25 mg/kg, ip administered daily for 9 days as Klucel suspension starting 24 hrs after tumor inoculation; type: organism-based; parameters: dose 6.25 mg/kg, route intraperitoneal; settings: in vivo; procedure, shortened: as §3
[27] = test system: P388; assay: Antitumor activity against mouse P388 cells allografted in female CDF1 mouse assessed as change in body weight at 3.13 mg/kg, ip administered daily for 9 days as Klucel suspension starting 24 hrs after tumor inoculation; type: functional; settings: route intraperitoneal; procedure, shortened: as §2
[28] = test system: P388; assay: Antitumor activity against mouse P388 cells allografted in female BDF1 mouse assessed as disease cures by measuring 30-days host survival at 1.56 mg/kg, ip administered daily for 9 days as Klucel suspension starting 24 hrs after tumor inoculation relative to control; type: functional; settings: route intraperitoneal; procedure, shortened: as §1
[29] = test system: Mus musculus; assay: Toxicity in male CDF1 mouse allografted with mouse P388 cells assessed as animal survival at 200 mg/kg, ip administered daily for 9 days as Klucel suspension starting 24 hrs after tumor inoculation; type: organism-based; parameters: dose 200 mg/kg, route intraperitoneal; settings: in vivo; procedure, shortened: as §3
[30] = test system: P388; assay: Antitumor activity against mouse P388 cells allografted in female BDF1 mouse assessed as change in body weight at 0.78 mg/kg, ip administered daily for 9 days as Klucel suspension starting 24 hrs after tumor inoculation; type: functional; settings: route intraperitoneal; procedure, shortened: as §2
[31] = test system: P388; assay: Antitumor activity against mouse P388 cells allografted in female CDF1 mouse assessed as disease cures by measuring 30-days host survival at 3.13 mg/kg, ip administered daily for 9 days as Klucel suspension starting 24 hrs after tumor inoculation relative to control; type: functional; settings: route intraperitoneal; procedure, shortened: as §1

Question: What does the source list for `CNC(=O)OCc1c(COC(=O)NC)c(-c2ccc(F)cc2)n2c1CCC2`?
Answer: T/C [1]: 146%; Activity [2]: -1.5 g; Activity [3]: Non-toxic; T/C [4]: 118%; T/C [5]: 153%; Activity [6]: Non-toxic; Activity [7]: Non-toxic; T/C [8]: 107%; Activity [9]: Non-toxic; Activity [10]: -3.3 g; T/C [11]: 145%; Activity [12]: -2 g; Activity [13]: -3.4 g; T/C [14]: 115%; Activity [15]: Toxic; Activity [16]: -1.5 g; Activity [17]: 1.1 g; Activity [18]: -1 g; EC50 [19]: 0.22 µg/mL (≈ 0.586 µM); Activity [20]: 0.1 g; Activity [21]: 0.1 g; T/C [22]: 48%; Activity [23]: Non-toxic; Activity [24]: 0 g; Activity [25]: Non-toxic; Activity [26]: Non-toxic; Activity [27]: -0.3 g; T/C [28]: 122%; Activity [29]: Toxic; Activity [30]: 0.9 g; T/C [31]: 171%
